Results published in ChEMBL document CHEMBL4330076, “Quinazolin-2,4-dione-Based Hydroxamic Acids as Selective Histone Deacetylase-6 Inhibitors for Treatment of Non-Small Cell Lung Cancer” (J Med Chem, 2019).
The source made the active and inactive calls. No cut-off for these calls is given here.

How the values were obtained:
Homo sapiens = species on record: Homo sapiens; assay: Selectivity ratio of IC50 for human full-length recombinant HDAC1 expressed in baculovirus infected Sf9 insect cells to IC50 for human full-length recombinant HDAC6 expressed in baculovirus infected Sf9 insect cells
[1] = test system: Lewis lung carcinoma cell line; assay: Cytotoxicity against mouse LL/2 cells at 0.8 uM after 72 hrs in presence of paclitaxel by crystal violet staining-based assay relative to control; assay type: functional, cell-based
[2] = molecular target: T1, Protein deacetylase HDAC6 (Mus musculus) (UniProt Q9Z2V5); assay: Inhibition of HDAC6 in mouse LL/2 cells assessed as induction of alpha tubulin acetylation at 0.8 uM in presence of paclitaxel after 24 hrs by Western blot analysis relative to control; assay type: cell-based
T1 sequence (whole entry): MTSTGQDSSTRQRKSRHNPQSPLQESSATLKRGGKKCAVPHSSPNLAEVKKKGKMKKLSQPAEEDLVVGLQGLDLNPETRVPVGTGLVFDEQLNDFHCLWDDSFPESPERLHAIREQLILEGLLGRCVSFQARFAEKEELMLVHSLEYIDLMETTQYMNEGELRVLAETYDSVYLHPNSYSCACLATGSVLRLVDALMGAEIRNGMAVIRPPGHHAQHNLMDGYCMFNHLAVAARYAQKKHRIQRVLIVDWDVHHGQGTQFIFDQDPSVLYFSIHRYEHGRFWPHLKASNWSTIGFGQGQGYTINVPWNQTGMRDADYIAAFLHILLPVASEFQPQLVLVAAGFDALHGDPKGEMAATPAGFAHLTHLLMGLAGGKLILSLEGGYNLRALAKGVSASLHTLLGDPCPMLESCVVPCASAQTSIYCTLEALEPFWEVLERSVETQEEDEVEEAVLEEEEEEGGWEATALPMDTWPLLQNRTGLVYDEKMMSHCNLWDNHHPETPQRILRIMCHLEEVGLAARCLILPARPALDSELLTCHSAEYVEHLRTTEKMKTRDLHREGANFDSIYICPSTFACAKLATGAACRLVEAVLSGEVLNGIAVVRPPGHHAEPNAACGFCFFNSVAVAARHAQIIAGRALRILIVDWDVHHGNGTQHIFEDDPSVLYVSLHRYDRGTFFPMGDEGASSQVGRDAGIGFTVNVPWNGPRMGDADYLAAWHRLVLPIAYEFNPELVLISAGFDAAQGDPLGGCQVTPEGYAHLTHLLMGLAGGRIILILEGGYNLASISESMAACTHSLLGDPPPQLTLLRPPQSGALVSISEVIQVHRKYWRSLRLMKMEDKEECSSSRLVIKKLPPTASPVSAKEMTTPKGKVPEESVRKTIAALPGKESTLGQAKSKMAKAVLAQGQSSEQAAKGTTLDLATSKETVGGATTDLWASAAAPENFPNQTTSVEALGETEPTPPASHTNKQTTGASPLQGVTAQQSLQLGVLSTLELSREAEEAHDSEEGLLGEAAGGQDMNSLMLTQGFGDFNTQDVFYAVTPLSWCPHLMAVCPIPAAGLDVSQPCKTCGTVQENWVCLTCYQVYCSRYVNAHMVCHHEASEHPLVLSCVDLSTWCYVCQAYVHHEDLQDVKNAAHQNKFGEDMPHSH

[3] = test system: Lewis lung carcinoma cell line; assay: Induction of multi-nuclei formation in mouse LL/2 cells at 0.8 uM after 24 hrs in presence of paclitaxel by 4',6-diamidino-2-phenylindole staining-based assay; assay type: functional, cell-based
[4] = molecular target: T1, Protein deacetylase HDAC6 (Mus musculus); assay: Inhibition of HDAC6 in mouse LL/2 cells assessed as reduction in PD-L1 expression at 2 to 10 uM after 24 hrs by Western blot analysis; assay type: cell-based
[5] = molecular target: Histone deacetylase 1 (Homo sapiens) (UniProt Q13547); assay: Inhibition of HDAC1 in human A549 cells assessed as effect on histone H3 acetylation level at 1 uM after 24 hrs by Western blot analysis; assay type: cell-based
Chain of Histone deacetylase 1 (Homo sapiens) (Q13547 whole entry): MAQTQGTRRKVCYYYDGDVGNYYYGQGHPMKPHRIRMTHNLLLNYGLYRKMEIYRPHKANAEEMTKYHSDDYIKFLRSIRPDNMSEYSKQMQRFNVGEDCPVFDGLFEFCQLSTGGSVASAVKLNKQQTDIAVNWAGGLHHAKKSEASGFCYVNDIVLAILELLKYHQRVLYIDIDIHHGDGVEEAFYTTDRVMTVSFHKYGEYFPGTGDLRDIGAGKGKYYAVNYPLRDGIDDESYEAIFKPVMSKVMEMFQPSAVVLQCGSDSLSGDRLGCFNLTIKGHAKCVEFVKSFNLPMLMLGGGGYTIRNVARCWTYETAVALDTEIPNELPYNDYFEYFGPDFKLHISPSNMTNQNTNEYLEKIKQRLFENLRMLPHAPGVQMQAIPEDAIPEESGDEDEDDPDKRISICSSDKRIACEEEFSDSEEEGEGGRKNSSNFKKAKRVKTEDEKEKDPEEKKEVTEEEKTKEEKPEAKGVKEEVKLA

[6] = test system: Lewis lung carcinoma cell line; assay: Antitumor activity against mouse LL/2 cells implanted in C57BL/6 mouse assessed as tumor growth inhibition at 20 mg/kg, po qd administered for 21 consecutive days; assay type: functional, organism-based
[7] = test system: Lewis lung carcinoma cell line; assay: Cytotoxicity against mouse LL/2 cells at 0.8 uM after 72 hrs in presence of paclitaxel by crystal violet staining-based assay; assay type: functional, cell-based
[8] = molecular target: T1, Protein deacetylase HDAC6 (Mus musculus); assay: Inhibition of HDAC6 in mouse LL/2 cells assessed as reduction in PD-L1 expression at 2 to 5 uM in presence of paclitaxel after 24 hrs by Western blot analysis; assay type: cell-based
[9] = test system: Lewis lung carcinoma cell line; assay: Cytotoxicity against mouse LL/2 cells at 0 to 10 uM after 72 hrs in presence of paclitaxel by MTT assay relative to control; assay type: functional, cell-based
Outline: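 Mouse LL/2 lung cancer cells cultured for 72 h with increasing inhibitor concentrations (0–10 μM) together with paclitaxel. Viability read by MTT. Combination assessed by the Chou-Talalay method as a combination index.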

[10] = molecular target: T1, Protein deacetylase HDAC6 (Mus musculus); assay: Inhibition of HDAC6 in mouse LL/2 cells assessed as induction of alpha tubulin acetylation at 0.8 uM after 24 hrs by Western blot analysis relative to control; assay type: cell-based
[11] = molecular target: T1, Protein deacetylase HDAC6 (Mus musculus); assay: Inhibition of HDAC6 in mouse LL/2 cells assessed as induction of alpha tubulin acetylation at 4 uM in presence of paclitaxel after 24 hrs by Western blot analysis relative to control; assay type: cell-based
[12] = test system: Lewis lung carcinoma cell line; assay: Decrease in PD-L1 expression in mouse LL/2 cells at 10 uM after 24 hrs by Western blot analysis
[13] = test system: Lewis lung carcinoma cell line; assay: Antitumor activity against mouse LL/2 cells implanted in C57BL/6 mouse assessed as tumor growth inhibition at 10 mg/kg, ip qd administered for 5 days; assay type: functional, organism-based
[14] = molecular target: T1, Protein deacetylase HDAC6 (Mus musculus); assay: Inhibition of HDAC6 in mouse LL/2 cells assessed as reduction in PD-L1 expression at 10 uM after 24 hrs by Western blot analysis; assay type: cell-based

SMILES | Ratio IC50 (Homo sapiens) | also measured
O=C(NO)c1ccc(Cn2c(=O)n(CCc3ccccc3)c(=O)c3ccsc32)cc1 | 443 | 
O=C(NO)c1cc(Cn2c(=O)n(CCc3ccccc3)c(=O)c3ccccc32)cs1 | > 8 | 
O=C(NO)c1ccc(Cn2c(=O)n(CCc3ccccc3)c(=O)c3cc(F)ccc32)cc1 | 235 | 
O=C(NO)c1ccc(Cn2c(=O)n(CCc3ccc(F)cc3)c(=O)c3ccccc32)cc1 | 470 | 
O=C(NO)c1ccc(Cn2c(=O)n(CCc3ccccc3)c(=O)c3cc(Cl)ccc32)cc1 | 539 | 
Cc1ccc2c(=O)n(CCc3ccccc3)c(=O)n(Cc3ccc(C(=O)NO)cc3)c2c1 | 64 | 
O=C(NO)c1ccc(Cn2c(=O)n(CCc3ccccc3)c(=O)c3ccccc32)s1 | 1150 | 
O=C(NO)c1ccc(Cn2c(=O)n(CCc3ccc(O)cc3)c(=O)c3ccccc32)cc1 | 1820 | 
O=C(NO)c1ccc(Cn2c(=O)n(CCc3ccccc3)c(=O)c3ccccc32)cc1 | 2790 | Activity [1]: Active; fold change (FC) [2]: 74.7; Activity [3]: Active; inhibition [4]: Active; inhibition [5]: inactive; TGI [6]: inactive; Activity [7]: Active; inhibition [8]: Active; Activity [9]: Active; fold change (FC) [10]: 42.7; inhibition [11]: Active
CC(=O)O[C@H]1C(=O)[C@@]2(C)[C@H]([C@H](OC(=O)c3ccccc3)[C@]3(O)C[C@H](OC(=O)[C@H](O)[C@@H](NC(=O)c4ccccc4)c4ccccc4)C(C)=C1C3(C)C)[C@]1(OC(C)=O)CO[C@@H]1C[C@@H]2O |  | Activity [12]: Active; TGI [13]: inactive
O=C(NO)c1ccc(Cn2c(=O)n(CCc3ccccc3)c(=O)c3ccc(F)cc32)cc1 | 1180 | 
O=C(NO)c1ccc(Cn2c(=O)n(CCc3ccccc3)c(=O)c3ccc(Cl)cc32)cc1 | 434 | 
O=C(NO)c1ccc(Cn2c(=O)n(CCc3cccc(C(F)(F)F)c3)c(=O)c3ccccc32)cc1 | 529 | Activity [7]: Active
COc1ccc2c(=O)n(CCc3ccccc3)c(=O)n(Cc3ccc(C(=O)NO)cc3)c2c1 | 235 | 
O=C(NO)c1ccc(Cn2c(=O)n(CCc3ccccc3)c(=O)c3cccnc32)cc1 | 384 | 
O=C(NO)c1ccc(Cn2c(=O)n(CCc3cccc(F)c3)c(=O)c3ccccc32)cc1 | 1320 | 
O=C(NO)c1ccc(Cn2c(=O)n(CCc3ccccc3)c(=O)c3ccc(O)cc32)cc1 | 259 | 
COc1ccc(CCn2c(=O)c3ccccc3n(Cc3ccc(C(=O)NO)cc3)c2=O)cc1 | 369 | 
O=C(NO)c1ccc(Cn2c(=O)n(CCc3ccccc3)c(=O)c3ccc(C(F)(F)F)cc32)cc1 | 13 | 
O=C(NO)c1ccc(Cn2c(=O)n(CCc3ccccc3)c(=O)c3ccc(C4CC4)cc32)cc1 | 86 | 
O=C(CCCCCCC(=O)Nc1ccccc1)NO |  | inhibition [14]: inactive
O=C(NO)c1cccc(Cn2c(=O)n(CCc3ccccc3)c(=O)c3ccccc32)c1 | > 2 | 
